Values after ≈ are worked out from the molar mass of the structure shown. Active and inactive are the calls of the source. No cut-off for these calls is given here.
Tests used:
[1] = AUC (0 to 24 hrs) in Staphylococcus aureus in in vitro pharmacokinetic/pharmacodynamic model at 10 mg/kg every 24 hrs; assay type: ADME, organism-based; design: time < 24 hr, dose 10 mg/kg
Outline: (§1)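 Biofilm reactor with polystyrene coupons, simulating human free-drug profiles in supplemented Mueller-Hinton broth (calcium 25 μg/ml, magnesium 12.5 μg/ml) after a 40-h biofilm conditioning phase. Vancomycin was measured by fluorescence polarization immunoassay (lower limit 2 μg/ml). […] Half-life, AUC and peak were derived by the trapezoidal method.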

[2] = Half life in Staphylococcus aureus in in vitro pharmacokinetic/pharmacodynamic model at 10 mg/kg every 24 hrs; assay type: ADME, organism-based; design: dose 10 mg/kg; outline: as §1
[3] = test system: Staphylococcus aureus; assay: fCmax in Staphylococcus aureus in in vitro pharmacokinetic/pharmacodynamic model at 10 mg/kg every 24 hrs; assay type: ADME, organism-based; design: dose 10 mg/kg; outline: as §1
[4] = test system: Staphylococcus aureus; assay: Antimicrobial activity against methicillin-susceptible Staphylococcus aureus SH1000 assessed as inhibition of bacterial biofilm formation by CLSI broth microdilution method; assay type: functional
[5] = test system: Staphylococcus aureus; assay: Antimicrobial activity against methicillin-susceptible Staphylococcus aureus SH1000 by CLSI broth microdilution method; assay type: functional
[6] = test system: Staphylococcus aureus; assay: Antimicrobial activity against methicillin-resistant Staphylococcus aureus N315 by CLSI broth microdilution method; assay type: functional
[7] = test system: Staphylococcus aureus; assay: Bactericidal activity against methicillin-resistant Staphylococcus aureus N315 in in vitro pharmacokinetic/pharmacodynamic model assessed as decrease in planktonic cell count at 10 mg/kg every 24 hrs measured after 48 hrs; assay type: functional, organism-based; design: dose 10 mg/kg
Outline: (§2)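 Biofilm reactor with polystyrene coupons. Conditioning: 24 h at 37°C in TSB with 1% glucose, then 16 h continuous flow of TSB with 10% glucose (30-min residence time). […] Coupons (biofilm cells, recovered by vortex/sonication) and medium (planktonic cells) sampled 0–72 h and plated on TSA. Limit of detection 2 log10 CFU/ml, extended to 1 by filtration. Duplicate models.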

[8] = test system: Staphylococcus aureus; assay: Bactericidal activity against methicillin-resistant Staphylococcus aureus N315 planktonic cell in in vitro pharmacokinetic/pharmacodynamic model assessed as decrease in bacterial count at 10 mg/kg every 24 hrs; assay type: functional, organism-based; design: dose 10 mg/kg; outline: as §2
[9] = test system: Staphylococcus aureus; assay: Bactericidal activity against Staphylococcus aureus in in vitro pharmacokinetic/pharmacodynamic model assessed as decrease in planktonic cell count at 10 mg/kg every 24 hrs; assay type: functional
Outline: (§3)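 Planktonic cells were sampled (≈1 ml) from the flow biofilm reactor at 0, 4, 8, 24, 32, 48, 56 and 72 h during simulated regimens in SMHB, with duplicate models. Samples were serially diluted or vacuum-filtered against carryover, spiral-plated on TSA, and grown 24 h at 37°C; detection limit 1–2 log10 CFU/ml. Bactericidal means a ≥3-log10 CFU/ml fall from the starting inoculum.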

[10] = test system: Staphylococcus aureus; assay: Bactericidal activity against Staphylococcus aureus in in vitro pharmacokinetic/pharmacodynamic model assessed as decrease in biofilm bacterial count at 10 mg/kg every 24 hrs; assay type: functional
Outline: (§4)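 MSSA SH1000 or MRSA N315 biofilm was conditioned for 40 h (24 h batch in 1% glucose TSB at 37°C, then 16 h flow in 10% glucose TSB) on polystyrene coupons. Simulated regimens ran 72 h in SMHB, duplicate models. Three coupons per time point (0–72 h) were saline-washed, vortexed and sonicated, and drop-plated on TSA. Reduction is log10 CFU/ml versus start; ≥3-log10 counts as bactericidal.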

[11] = test system: Staphylococcus aureus; assay: Bactericidal activity against methicillin-resistant Staphylococcus aureus N315 planktonic cell in in vitro pharmacokinetic/pharmacodynamic model assessed as decrease in bacterial count at 10 mg/kg every 24 hrs measured after 72 hrs; assay type: functional; outline: as §2
[12] = test system: Staphylococcus aureus; assay: Bactericidal activity against methicillin-resistant Staphylococcus aureus N315 in in vitro pharmacokinetic/pharmacodynamic model assessed as decrease in biofilm bacterial count at 10 mg/kg every 24 hrs measured after 72 hrs; assay type: functional; outline: as §2
[13] = test system: Staphylococcus aureus; assay: fCmax in Staphylococcus aureus in in vitro pharmacokinetic/pharmacodynamic model at 250 mg every 12 hrs; assay type: ADME, organism-based
[14] = Half life in Staphylococcus aureus in in vitro pharmacokinetic/pharmacodynamic model at 250 mg every 12 hrs; assay type: ADME, organism-based
[15] = AUC (0 to 24 hrs) in Staphylococcus aureus in in vitro pharmacokinetic/pharmacodynamic model at 250 mg every 12 hrs; assay type: ADME, organism-based; design: dose 250 mg, time < 24 hr
[16] = AUC (0 to 24 hrs) in Staphylococcus aureus in in vitro pharmacokinetic/pharmacodynamic model at 400 mg every 24 hrs; assay type: ADME, organism-based; design: time < 24 hr, dose 400 mg
[17] = test system: Staphylococcus aureus; assay: fCmax in Staphylococcus aureus in in vitro pharmacokinetic/pharmacodynamic model at 400 mg every 24 hrs; assay type: ADME, organism-based
[18] = test system: Staphylococcus aureus; assay: Bactericidal activity against Staphylococcus aureus in in vitro pharmacokinetic/pharmacodynamic model assessed as decrease in biofilm bacterial count at 400 mg every 24 hrs measured after 72 hrs; assay type: functional; outline: as §4
[19] = test system: Staphylococcus aureus; assay: Bactericidal activity against Staphylococcus aureus in in vitro pharmacokinetic/pharmacodynamic model assessed as decrease in planktonic cell count at 400 mg every 24 hrs measured after 72 hrs; assay type: functional; outline: as §3
[20] = test system: Staphylococcus aureus; assay: Bactericidal activity against Staphylococcus aureus in in vitro pharmacokinetic/pharmacodynamic model assessed as decrease in biofilm bacterial count at 400 mg every 24 hrs; assay type: functional; outline: as §4
[21] = test system: Staphylococcus aureus; assay: Bactericidal activity against Staphylococcus aureus in in vitro pharmacokinetic/pharmacodynamic model assessed as decrease in planktonic cell count at 400 mg every 24 hrs; assay type: functional; outline: as §3
[22] = test system: Staphylococcus aureus; assay: Antimicrobial activity against methicillin-resistant Staphylococcus aureus N315 assessed as inhibition of bacterial biofilm formation by CLSI broth microdilution method; assay type: functional
Outline: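 Biofilm MIC determined using the modified Calgary biofilm device method.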

[23] = test system: Staphylococcus aureus; assay: fCmax in Staphylococcus aureus in in vitro pharmacokinetic/pharmacodynamic model at 600 mg every 24 hrs; assay type: ADME, organism-based
[24] = AUC (0 to 24 hrs) in Staphylococcus aureus in in vitro pharmacokinetic/pharmacodynamic model at 600 mg every 24 hrs; assay type: ADME, organism-based; design: dose 600 mg, time < 24 hr
[25] = AUC (0 to 24 hrs) in Staphylococcus aureus in in vitro pharmacokinetic/pharmacodynamic model; assay type: ADME, organism-based; design: time < 24 hr; outline: as §1
[26] = Half life in Staphylococcus aureus in in vitro pharmacokinetic/pharmacodynamic model; assay type: ADME, organism-based; outline: as §1
[27] = test system: Staphylococcus aureus; assay: fCmax in Staphylococcus aureus in in vitro pharmacokinetic/pharmacodynamic model; assay type: ADME, organism-based; outline: as §1

CCCCCCCCCC(=O)N[C@@H](Cc1c[nH]c2ccccc12)C(=O)N[C@H](CC(N)=O)C(=O)N[C@@H](CC(=O)O)C(=O)N[C@@H]1C(=O)NCC(=O)N[C@@H](CCCN)C(=O)N[C@@H](CC(=O)O)C(=O)N[C@H](C)C(=O)N[C@@H](CC(=O)O)C(=O)NCC(=O)N[C@H](CO)C(=O)N[C@@H]([C@H](C)CC(=O)O)C(=O)N[C@@H](CC(=O)c2ccccc2N)C(=O)O[C@@H]1C
AUC at 24 h [1]: 200 µg·h/mL | half-life [2]: 493 min | fCmax [3]: 11.79 µg/mL | MBIC [4]: 2 µg/mL | MIC [5]: 0.125 µg/mL (≈ 0.0771 µM) | MIC [6]: 0.125 µg/mL (≈ 0.0771 µM) | Activity [7]: inactive | Activity [8]: Active | log10CFU/ml [9]: 2.2 | log10CFU/ml [10]: 2.83 | log10CFU/ml [11]: 2.78 | log10CFU/ml [12]: 2.73

CC[C@H]1OC(=O)[C@H](C)[C@@H](O[C@H]2C[C@@](C)(OC)[C@@H](O)[C@H](C)O2)[C@H](C)[C@@H](O[C@@H]2O[C@H](C)C[C@H](N(C)C)[C@H]2O)[C@](C)(OC)C[C@@H](C)C(=O)[C@H](C)[C@@H](O)[C@]1(C)O [CLARITHROMYCIN]
MBIC [4]: >128 µg/mL | fCmax [13]: 1.15 µg/mL | half-life [14]: 235 min | AUC at 24 h [15]: 6530 ng·h/mL | MIC [5]: > 128 µg/mL

COc1c(N2C[C@@H]3CCCN[C@@H]3C2)c(F)cc2c(=O)c(C(=O)O)cn(C3CC3)c12 [MOXIFLOXACIN]
AUC at 24 h [16]: 44200 ng·h/mL | fCmax [17]: 2.52 µg/mL | log10CFU/ml [18]: 4.06 | log10CFU/ml [19]: 4.04 | log10CFU/ml [20]: 2.38 | log10CFU/ml [21]: 2.33

CO[C@H]1/C=C/O[C@@]2(C)Oc3c(C)c(O)c4c(O)c(c(/C=N/N5CCN(C)CC5)c(O)c4c3C2=O)NC(=O)/C(C)=C\C=C\[C@H](C)[C@H](O)[C@@H](C)[C@@H](O)[C@@H](C)[C@H](OC(C)=O)[C@@H]1C [RIFAMPIN]
MBIC [22]: <0.0625 µg/mL | fCmax [23]: 3.82 µg/mL | AUC at 24 h [24]: 19600 ng·h/mL | MIC [6]: < 0.0625 µg/mL

CN[C@H](CC(C)C)C(=O)N[C@H]1C(=O)N[C@@H](CC(N)=O)C(=O)N[C@H]2C(=O)N[C@H]3C(=O)N[C@H](C(=O)N[C@H](C(=O)O)c4cc(O)cc(O)c4-c4cc3ccc4O)[C@H](O)c3ccc(c(Cl)c3)Oc3cc2cc(c3O[C@@H]2O[C@H](CO)[C@@H](O)[C@H](O)[C@H]2O[C@H]2C[C@](C)(N)[C@H](O)[C@H](C)O2)Oc2ccc(cc2Cl)[C@H]1O [VANCOMYCIN]
AUC(0-t) at 24 h [25]: 193 µg·h/mL | half-life [26]: 355 min | fCmax [27]: 22.6 µg/mL | MBIC [22]: 2 µg/mL | MIC [6]: 0.25 µg/mL (≈ 0.173 µM)
